Experimental findings from ChEMBL document CHEMBL4257553, “Novel organophosphorus aminopyrimidines as unique structural DNA-targeting membrane active inhibitors towards drug-resistant methicillin-resistant Staphylococcus aureus” (Medchemcomm, 2018) are described below.

For data set [1], the system named is Staphylococcus aureus. The data set can be described thus: Antibacterial activity against Staphylococcus aureus after 24 hrs by microbroth dilution method. The format is functional. The procedure, abridged:
(§1)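 Tested by CLSI-standard broth microdilution against a panel of eleven bacterial strains, Gram-positive and Gram-negative, including MRSA.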

Data set [2] relates to Staphylococcus aureus. Put plainly: Antibacterial activity against methicillin resistant Staphylococcus aureus after 16 serial passages measured after 12 hrs by microbroth dilution method. The format is functional, organism-based. The method, boiled down: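 MRSA standard strain passaged serially with compound. Each passage starts from the bacteria grown at sub-MIC (0.5 × MIC), and the MIC is redetermined by the broth microdilution method at every passage.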

Data set [3] relates to Staphylococcus aureus. Put plainly: Antibacterial activity against methicillin resistant Staphylococcus aureus after 24 hrs by microbroth dilution method. Type of data set: functional. The procedure, abridged: as §1
Data set [4] concerns Staphylococcus aureus. Put plainly: Bactericidal activity against methicillin resistant Staphylococcus aureus assessed as reduction in bacterial load at 6 times MIC up to 1 hr by time kill assay. Type of data set: functional. The procedure, abridged:
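MRSA grown 6 h at 37 °C and diluted to about 1.8 × 10^5 CFU/mL. Compound added at MIC and 6 × MIC, then incubated at 37 °C. Samples taken at 0, 30, 60, 90, 120, 240, 360 and 420 min, diluted 10-fold serially in 0.9% saline, plated on agar and counted after 24 h at 37 °C.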

For another data set, the system named is Cell membrane. Put plainly: Binding affinity to methicillin resistant Staphylococcus aureus cell membrane assessed as induction of membrane permeabilization at 12 times MIC measured for 10 to 70 mins by propidium iodide dye based fluorescence assay. The procedure, abridged:
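MRSA cultured 12 h at 37 °C, centrifuged, washed and resuspended in 5 mM glucose/5 mM HEPES (1:1). Compound (12 × MIC) added to cuvette with cells and propidium iodide. PI uptake followed as fluorescence increase (ex 535 nm, em 617 nm).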

The test system of a further data set is Klebsiella pneumoniae. Put plainly: Antibacterial activity against Klebsiella pneumoniae after 24 hrs by microbroth dilution method. The format is functional. The procedure, abridged: as §1
Data set [5] has as its system Staphylococcus aureus. Put plainly: Antibacterial activity against Staphylococcus aureus ATCC 29213 after 24 hrs by microbroth dilution method. The format is functional. The following applies: ATCC 29213, 24 h. The method, boiled down:
as §1

In data set [6] the test system is Escherichia coli. Put plainly: Antibacterial activity against Escherichia coli ATCC 25922 after 24 hrs by microbroth dilution method. The format is functional. The note with it: ATCC 25922, 24 h. The procedure, abridged: as §1
The nature of data set [7]: Cytotoxicity against mouse L929 cells assessed as cell viability up to 128 ug/ml after 48 hrs by MTT assay relative to control. The format is cell-based. The following applies: read-out: Activity. The procedure, abridged:
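Mouse fibroblast L929 cells grown in DMEM with 10% serum and 1% penicillin/streptomycin at 37 °C, 5% CO2, seeded and cultured 24 h. Compound diluted in medium and tested in triplicate at 0, 4, 8, 16, 32, 64, 128, 256 and 512 μg/mL for 48 h. MTT in PBS added for 3–4 h, formazan dissolved in DMSO, absorbance read at 570 nm (also stated 490 nm).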

In data set [8] the test system is DNA. The data set can be described thus: Binding affinity to methicillin resistant Staphylococcus aureus DNA assessed as hypochromic effect up to 3.5 x 10^-5mol/L by absorption spectra analysis. Type of data set: nucleic-acid assay.
The subject of data set [9] is Staphylococcus aureus. The data set can be described thus: Antibacterial activity against Staphylococcus aureus ATCC 25923 after 24 hrs by microbroth dilution method. The format is functional. The following applies: ATCC 25923, 24 h. The method, boiled down:
as §1

Data set [10] has as its system Aspergillus fumigatus. The data set can be described thus: Antifungal activity against Aspergillus fumigatus after 24 hrs by microbroth dilution method. Type of data set: functional.
Data set [11] relates to Pseudomonas aeruginosa. Put plainly: Antibacterial activity against Pseudomonas aeruginosa ATCC 27853 after 24 hrs by microbroth dilution method. Type of data set: functional. The note with it: ATCC 27853, 24 h. The procedure, abridged: as §1
Data set [12] deals with Escherichia coli. The data set can be described thus: Antibacterial activity against Escherichia coli after 24 hrs by microbroth dilution method. Type of data set: functional. The procedure, abridged:
as §1

Data set [13] has as its system DNA. The data set can be described thus: Binding affinity to methicillin resistant Staphylococcus aureus DNA by absorption spectra analysis. Type of data set: nucleic-acid assay.
For data set [14], the system named is DNA. Put plainly: Inhibition of neutral red dye binding to methicillin resistant Staphylococcus aureus DNA up to 3.5 x 10^-5mol/L by UV-Visible absorption spectra analysis. Type of data set: nucleic-acid assay. The procedure, abridged: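 MRSA genomic DNA with A260/A280 > 1.8 in Tris-HCl buffer pH 7.4, combined with aqueous neutral red dye stock. Competitive displacement followed by UV-vis absorption spectroscopy.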

In another data set the test system is Enterococcus faecalis. Put plainly: Antibacterial activity against Enterococcus faecalis after 24 hrs by microbroth dilution method. The format is functional. The procedure, abridged: as §1
In the next data set the test system is Acinetobacter baumannii. The data set can be described thus: Antibacterial activity against Acinetobacter baumannii after 24 hrs by microbroth dilution method. The format is functional. The method, boiled down:
as §1

For data set [15], the system named is Pseudomonas aeruginosa. Put plainly: Antibacterial activity against Pseudomonas aeruginosa after 24 hrs by microbroth dilution method. Type of data set: functional. The procedure, abridged:
as §1

Data set [16] deals with Aspergillus fumigatus. The data set can be described thus: Potency index, ratio of fluconazole MIC to compound MIC for antifungal activity against Aspergillus fumigatus. Type of data set: functional.
The test system of another data set is Candida albicans. Put plainly: Antifungal activity against Candida albicans ATCC 90023 after 24 hrs by microbroth dilution method. The following applies: ATCC 90023, 24 h. Type of data set: functional.

Molecules are shown by their SMILES. ≈ marks a conversion by molar mass, not a printed value. Calls of active or inactive are those of the source. The calls are words filed in the database; no cut-off is given here.

Take `CCCCCn1c(CCCC)nc(Cl)c1C(Nc1ncccn1)P(=O)(OCC)OCC` (stereo not drawn): the MIC against Staphylococcus aureus [1] was 64 µg/mL (≈ 136 µM); with Staphylococcus aureus [3], 4 µg/mL (≈ 8.48 µM); with Klebsiella pneumoniae it was 8 µg/mL (≈ 17 µM); against Staphylococcus aureus [5], 64 µg/mL (≈ 136 µM); in the data set on Escherichia coli [6], 16 µg/mL (≈ 33.9 µM); with Staphylococcus aureus [9], 32 µg/mL (≈ 67.8 µM). The MIC is over 16 µg/mL with Aspergillus fumigatus [10]; 64 µg/mL (≈ 136 µM) with Pseudomonas aeruginosa [11]; 128 µg/mL (≈ 271 µM) with Escherichia coli [12]; 8 µg/mL (≈ 17 µM) in the data set with Enterococcus faecalis; 32 µg/mL (≈ 67.8 µM) against Acinetobacter baumannii; 64 µg/mL (≈ 136 µM) in the data set with Pseudomonas aeruginosa [15]. For the same molecule, the outcome with Staphylococcus aureus [2], in the data set on Cell membrane and with DNA [8] was Active. For the same molecule, the Activity with Staphylococcus aureus [4] is recorded as over 3 deltalog10CFU/ml. The viability at 48 h in data set [7] is at most 80%. Also, in the data set on DNA [13], the K was determined as 6.84 ×10³ L/mol. For the same molecule, the inhibition result in the data set with DNA [14] was “Active”. Further, in the data set with Aspergillus fumigatus [16], the Ratio stood at 16.

For the molecule `CCOP(=O)(OCC)C(Nc1ncccn1)c1ccc(Cl)cc1Cl` (stereo not drawn), the MIC against Staphylococcus aureus [1] stood at 64 µg/mL (≈ 164 µM); against Staphylococcus aureus [3], 8 µg/mL (≈ 20.5 µM); against Klebsiella pneumoniae, 64 µg/mL (≈ 164 µM); against Staphylococcus aureus [5], 64 µg/mL (≈ 164 µM); against Escherichia coli [6] it was 16 µg/mL (≈ 41 µM); against Candida albicans, 8 µg/mL (≈ 20.5 µM). Also, the MIC in the data set with Staphylococcus aureus [9] was 8 µg/mL (≈ 20.5 µM); in the data set on Aspergillus fumigatus [10], over 16 µg/mL; in the data set on Pseudomonas aeruginosa [11], 8 µg/mL (≈ 20.5 µM); in the data set with Escherichia coli [12], 256 µg/mL (≈ 656 µM); with Enterococcus faecalis it was 32 µg/mL (≈ 82 µM); against Acinetobacter baumannii, 64 µg/mL (≈ 164 µM). For the same molecule, 64 µg/mL (≈ 164 µM) was the least that counted as inhibitory against Pseudomonas aeruginosa [15] (MIC). In the data set on Aspergillus fumigatus [16], the Ratio was found to be 16.

Turning to `CCOP(=O)(OCC)C(Nc1ncccn1)c1ccc(Cl)cc1` (stereo not drawn), the MIC against Staphylococcus aureus [1] was 256 µg/mL (≈ 720 µM); against Staphylococcus aureus [3], 64 µg/mL (≈ 180 µM); against Klebsiella pneumoniae, 128 µg/mL (≈ 360 µM); with Staphylococcus aureus [5] it was 256 µg/mL (≈ 720 µM); in the data set with Escherichia coli [6], 256 µg/mL (≈ 720 µM); in the data set with Candida albicans it was 8 µg/mL (≈ 22.5 µM). The MIC against Staphylococcus aureus [9] is 64 µg/mL (≈ 180 µM); against Aspergillus fumigatus [10] it was over 16 µg/mL; in the data set with Pseudomonas aeruginosa [11], 8 µg/mL (≈ 22.5 µM); with Escherichia coli [12], 512 µg/mL (≈ 1440 µM); against Enterococcus faecalis it was 32 µg/mL (≈ 89.9 µM); against Acinetobacter baumannii, 128 µg/mL (≈ 360 µM). The same molecule came in with a minimum inhibitory concentration (MIC) in the data set with Pseudomonas aeruginosa [15] of 256 µg/mL (≈ 720 µM). The Ratio in the data set on Aspergillus fumigatus [16] came to 16.
